For assay [1], the system named is Ribosome. The assay can be described thus: Inhibition of bacterial translation by blocking the function of the ribosomal GTPase center at 400 uM concentration. Type of assay: subcellular. Conditions: Escherichia coli. The procedure, abridged: (§1)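 Translation inhibition was tested at a single compound concentration, since limited solubility ruled out dose-response data at higher concentrations. Percent inhibition is the mean of three replicate experiments per compound (±10%).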

Assay [2] relates to Ribosome. The assay can be described thus: Inhibition of bacterial translation by blocking the function of the ribosomal GTPase center at 150 uM concentration. Type of assay: subcellular. Conditions: Escherichia coli. The procedure, abridged: as §1
The target in assay [3] is Ribosome. The assay can be described thus: Inhibition of bacterial translation by blocking the function of the ribosomal GTPase center. It counts as subcellular, Escherichia coli.
For assay [4], the system named is Ribosome. The assay can be described thus: Inhibition of bacterial translation by blocking the function of the ribosomal GTPase center at 0.17 uM concentration. It counts as subcellular. Conditions: Escherichia coli. In outline: as §1
The subject of assay [5] is Ribosome. The assay can be described thus: Inhibition of bacterial translation by blocking the function of the ribosomal GTPase center at 15 uM concentration. Particulars: Escherichia coli. It counts as subcellular. In outline:
as §1

SMILES strings stand for the structures.

As usually defined, the inhibition is the share of the control response that was lost under treatment. `C=C(NC(=O)c1csc(-c2cccnc2)n1)C(=O)N[C@@H](COC(C)(C)C)C(=O)OC`: the inhibition in assay [1] stood at 30%.

As for `C=C(NC(=O)c1cnccn1)C(=O)N[C@@H](Cc1cn(C(=O)OC(C)(C)C)c2ccccc12)C(=O)OC`, the inhibition in assay [2] turned out to be 10%.

A word on the IC50: it is the concentration that inhibits the measured activity by half. A lower IC50 goes with greater potency. For the compound `C=C(NC(=O)c1csc(-c2cccnc2)n1)C(=O)N[C@@H](Cc1cn(C(=O)OC(C)(C)C)c2ccccc12)C(=O)OC`, the midpoint of inhibition in assay [3], the IC50, lay at 40 µM.

As to `C=C(NC(=O)c1cnccn1)C(=O)NC(=C)C(=O)OC`, the inhibition in assay [1] turned out to be 30%.

`C=C(NC(=O)C(=C)NC(=O)c1csc(C2=N[C@@H]3c4csc(n4)[C@H]4NC(=O)c5csc(n5)[C@H]([C@](C)(O)[C@@H](C)O)NC(=O)[C@H]5CSC(=N5)/C(=C/C)NC(=O)[C@H]([C@@H](C)O)NC(=O)c5csc(n5)[C@]3(CC2)NC(=O)[C@H](C)NC(=O)C(=C)NC(=O)[C@H](C)NC(=O)[C@H]([C@@H](C)CC)N[C@@H]2C=Cc3c([C@H](C)O)cc(nc3[C@H]2O)C(=O)O[C@@H]4C)n1)C(N)=O` returned an inhibition in assay [4] of 50%.

In assay [1], `C=C(NC(=O)c1ccccn1)C(=O)N[C@@H](COC(C)(C)C)C(=O)OC` yielded an inhibition of 40%.

Consider `C=C(NC(=O)c1cnccn1)C(=O)N[C@@H](COC(C)(C)C)C(=O)OC`, for which, in assay [1], the inhibition was 15%.

`C=C(NC(=O)c1csc(-c2cccnc2)n1)C(=O)N[C@@H](Cc1c[nH]c2ccccc12)C(=O)OC` registered an inhibition in assay [5] of 20%.

The compound `C=C(NC(=O)c1cnccn1)C(=O)N1CCC[C@H]1C(=O)OC` registered an inhibition in assay [1] of 25%.

On to `C=C(NC(=O)c1csc(-c2ccncc2)n1)C(=O)N[C@@H](COC(C)(C)C)C(=O)OC`, for which the inhibition in assay [2] turned out to be 5%.

Compound `C=C(NC(=O)c1csc(-c2cccnc2)n1)C(=O)N1CCC[C@H]1C(=O)OC` came in with an inhibition in assay [1] of 20%.

The compound `C=C(NC(=O)c1ccccn1)C(=O)N1CCC[C@H]1C(=O)OC` had an inhibition in assay [1] of 4%.

`C=C(NC(=O)c1ccccn1)C(=O)N[C@@H](Cc1cn(C(=O)OC(C)(C)C)c2ccccc12)C(=O)OC` registered an inhibition in assay [2] of 20%.

The record behind these values is ChEMBL document CHEMBL1139553, “Synthesis of dehydroalanine fragments as thiostrepton side chain mimetics” (Bioorg Med Chem Lett, 2005).
